In ChEMBL document CHEMBL4431328, “Development of a Single-Chain Peptide Agonist of the Relaxin-3 Receptor Using Hydrocarbon Stapling” (J Med Chem, 2016):
Calls of active or inactive are those of the source. The rule behind the calls is not given here. Where a SMILES comes first, the peptide text is derived from it. Bridges are numbered along the chain shown (N, C = ends). [ ]: non-standard residue; d: D form. S5 = C=CCCC[C@](C)(N)C(=O)O; hCys = N[C@@H](CCS)C(=O)O

Experiments:
[1] = target: T1, Relaxin receptor 1 (Homo sapiens) (UniProt Q9HBX9); assay: (§1) Agonist activity at RXFP1 receptor (unknown origin) expressed in HEK-293T cells cotransfected with beta-galactosidase assessed as cAMP activation by beta-galactosidase reporter gene assay; assay type: functional, cell-based
T1 sequence (whole entry): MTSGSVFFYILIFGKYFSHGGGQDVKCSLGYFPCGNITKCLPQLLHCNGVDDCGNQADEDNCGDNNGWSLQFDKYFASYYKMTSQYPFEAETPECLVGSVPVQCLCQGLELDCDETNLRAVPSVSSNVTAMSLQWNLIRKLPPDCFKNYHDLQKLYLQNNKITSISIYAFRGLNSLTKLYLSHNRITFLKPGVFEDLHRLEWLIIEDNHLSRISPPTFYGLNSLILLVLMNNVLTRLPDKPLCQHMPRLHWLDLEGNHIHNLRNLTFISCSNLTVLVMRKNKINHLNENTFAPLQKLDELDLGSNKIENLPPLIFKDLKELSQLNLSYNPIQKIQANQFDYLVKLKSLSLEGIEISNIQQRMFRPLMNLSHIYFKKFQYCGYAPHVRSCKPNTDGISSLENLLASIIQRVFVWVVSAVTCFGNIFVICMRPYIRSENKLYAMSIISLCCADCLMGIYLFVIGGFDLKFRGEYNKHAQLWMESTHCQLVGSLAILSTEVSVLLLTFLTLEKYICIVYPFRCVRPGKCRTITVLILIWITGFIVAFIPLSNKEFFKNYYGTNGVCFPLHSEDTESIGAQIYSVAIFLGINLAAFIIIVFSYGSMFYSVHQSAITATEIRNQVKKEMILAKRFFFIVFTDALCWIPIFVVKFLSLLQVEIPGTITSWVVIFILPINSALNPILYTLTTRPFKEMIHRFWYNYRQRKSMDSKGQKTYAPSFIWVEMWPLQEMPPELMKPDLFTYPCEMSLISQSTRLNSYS
Method in brief: (§2)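 Tested for RXFP1 activation at concentrations up to 10 µM, alongside the […] as a reference.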

[2] = target: T2, Relaxin-3 receptor 1 (Homo sapiens, UniProt Q9NSD7); assay: Agonist activity at human RXFP3 receptor expressed in CHOK1 cells cotransfected with beta-galactosidase assessed as inhibition of forskolin-stimulated cAMP by beta-galactosidase reporter gene assay; assay type: functional, cell-based
T2 sequence (Q9NSD7 whole entry): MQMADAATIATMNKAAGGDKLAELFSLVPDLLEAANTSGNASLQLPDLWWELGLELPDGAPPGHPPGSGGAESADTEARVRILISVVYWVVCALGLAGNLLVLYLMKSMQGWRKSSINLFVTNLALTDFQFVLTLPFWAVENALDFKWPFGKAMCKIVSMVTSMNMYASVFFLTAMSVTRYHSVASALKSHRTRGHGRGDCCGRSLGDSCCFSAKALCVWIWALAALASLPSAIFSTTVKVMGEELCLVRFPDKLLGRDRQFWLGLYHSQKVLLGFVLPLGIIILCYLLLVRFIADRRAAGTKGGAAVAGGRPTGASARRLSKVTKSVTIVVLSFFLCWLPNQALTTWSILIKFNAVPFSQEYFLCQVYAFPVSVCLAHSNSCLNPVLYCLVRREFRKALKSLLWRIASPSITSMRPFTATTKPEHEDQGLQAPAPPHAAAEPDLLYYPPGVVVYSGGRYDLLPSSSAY

[3] = target: T3, Relaxin-3 receptor 2 (Homo sapiens, UniProt Q8TDU9); assay: Agonist activity at human RXFP4 receptor expressed in CHOK1 cells cotransfected with beta-galactosidase assessed as inhibition of forskolin-stimulated cAMP by beta-galactosidase reporter gene assay; assay type: functional, cell-based
[4] = target: T3, Relaxin-3 receptor 2; assay: Displacement of Eu-INSL5 from human RXFP4 receptor expressed in CHOK1 cells by time-resolved fluorescent whole cell binding assay; assay type: cell-based
[5] = target: T1, Relaxin receptor 1 (Homo sapiens); assay: Agonist activity at RXFP1 receptor (unknown origin) expressed in HEK-293T cells cotransfected with beta-galactosidase assessed as cAMP activation at 10 uM by beta-galactosidase reporter gene assay; assay type: functional, cell-based; method in brief: as §2
[6] = target: T2, Relaxin-3 receptor 1; assay: Displacement of Eu-H3/15 from human RXFP3 receptor expressed in CHOK1 cells by time-resolved fluorescent whole cell binding assay; assay type: cell-based
[7] = target: T4, Relaxin receptor 1 (Homo sapiens, UniProt Q9HBX9); assay: as §1; assay type: functional, cell-based; method in brief: as §2
T4 sequence (Q9HBX9 whole entry): T1 sequence (whole entry)

T3 sequence (Q8TDU9 whole entry): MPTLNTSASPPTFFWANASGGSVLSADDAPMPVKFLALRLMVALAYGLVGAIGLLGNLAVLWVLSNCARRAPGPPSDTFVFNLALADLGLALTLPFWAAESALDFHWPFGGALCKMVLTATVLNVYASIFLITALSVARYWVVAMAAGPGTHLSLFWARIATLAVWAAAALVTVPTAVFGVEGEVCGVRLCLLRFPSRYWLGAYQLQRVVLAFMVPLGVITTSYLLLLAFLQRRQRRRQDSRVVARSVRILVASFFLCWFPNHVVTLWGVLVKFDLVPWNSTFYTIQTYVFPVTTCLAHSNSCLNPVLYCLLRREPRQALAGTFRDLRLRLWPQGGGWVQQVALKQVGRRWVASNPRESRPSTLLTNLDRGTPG

Row | Compound | pEC50 [1] | EC50 [2] | EC50 [3] | Ki [4] | Activity [5] | Ki [6] | pKi [4] | EC50 [7]
1 | CC[C@H](C)[C@H](NC(=O)[C@H](Cc1ccccc1)NC(=O)[C@H](CCC(=O)O)NC(=O)[C@H](CCCNC(=N)N)NC(=O)CNC(=O)[C@H](CO)NC(=O)[C@H](CC(C)C)NC(=O)[C@@H](N)CCCNC(=N)N)C(=O)N[C@@H](CCCNC(=N)N)C(=O)N[C@@]1(C)CCC/C=C\CCC[C@@](C)(C(=O)N[C@@H](CO)C(=O)NCC(=O)NCC(=O)N[C@@H](CO)C(=O)N[C@@H](CCCNC(=N)N)C(=O)N[C@@H](Cc2c[nH]c3ccccc23)C(=O)O)NC(=O)[C@H](Cc2ccccc2)NC(=O)[C@H]([C@@H](C)CC)NC(=O)[C@H](C(C)C)NC1=O (H-RLSGREFIR[S5]VIF[S5]SGGSRW-OH; staple (Z) 10-14) | inactive | > 10000 nM | 2750 nM | > 10000 nM | inactive | 575 nM | – | –
2 | CC[C@H](C)[C@@H]1NC(=O)[C@H](Cc2ccccc2)NC(=O)[C@@H](NC(=O)[C@H](CCCNC(=N)N)NC(=O)CNC(=O)[C@H](CO)NC(C)=O)CCSSCC[C@@H](C(=O)N[C@H](C(=O)N[C@H](C(=O)N[C@@H](Cc2ccccc2)C(=O)N[C@H](C(=O)N[C@@H](CO)C(=O)NCC(=O)NCC(=O)N[C@@H](CO)C(=O)N[C@@H](CCCNC(=N)N)C(=O)N[C@@H](Cc2c[nH]c3ccccc23)C(=O)O)[C@@H](C)O)[C@@H](C)CC)C(C)C)NC(=O)[C@H](CCCNC(=N)N)NC1=O (Ac-SGR[hCys]FIR[hCys]VIFTSGGSRW-OH; disulfide 4-8) | – | > 10000 nM | 3720 nM | > 10000 nM | inactive | 2510 nM | – | –
3 | CC[C@H](C)[C@H](NC(=O)[C@H](Cc1ccccc1)NC(=O)[C@H](CCC(=O)O)NC(=O)[C@H](CCCNC(=N)N)NC(=O)CNC(=O)[C@H](CO)NC(=O)[C@H](CC(C)C)NC(=O)[C@H](CCCNC(=N)N)NC(C)=O)C(=O)N[C@@H](CCCNC(=N)N)C(=O)N[C@@]1(C)CCC/C=C\CCC[C@@](C)(C(=O)N[C@@H](CO)C(=O)NCC(=O)NCC(=O)N[C@@H](CO)C(=O)N[C@@H](CCCNC(=N)N)C(=O)N[C@@H](Cc2c[nH]c3ccccc23)C(=O)O)NC(=O)[C@H](Cc2ccccc2)NC(=O)[C@H]([C@@H](C)CC)NC(=O)[C@H](C(C)C)NC1=O (Ac-RLSGREFIR[S5]VIF[S5]SGGSRW-OH; staple (Z) 10-14) | inactive | > 10000 nM | > 10000 nM | – | inactive | 603 nM | inactive | –
4 | CC[C@H](C)[C@H](NC(=O)[C@H](C)NC(=O)[C@@H](NC(=O)[C@H](CCC(N)=O)NC(=O)[C@H](C)NC(=O)[C@H](CCCNC(=N)N)NC(=O)[C@@H](NC(=O)[C@H](CC(C)C)NC(=O)[C@H](CCC(=O)O)NC(=O)[C@H](CCCNC(=N)N)NC(=O)CNC(=O)[C@H](CS)NC(=O)[C@H](CC(C)C)NC(=O)[C@H](CCCCN)NC(=O)[C@@H](NC(=O)[C@@H](NC(=O)[C@H](CCC(=O)O)NC(=O)[C@H](CCC(=O)O)NC(=O)[C@H](CCSC)NC(=O)[C@H](Cc1c[nH]c2ccccc12)NC(=O)[C@H](CO)NC(=O)[C@@H](N)CC(=O)O)C(C)C)[C@@H](C)CC)C(C)C)[C@@H](C)CC)C(=O)N[C@@H](CS)C(=O)NCC(=O)N[C@@H](CCSC)C(=O)N[C@@H](CO)C(=O)N[C@H](C(=O)N[C@@H](Cc1c[nH]c2ccccc12)C(=O)N[C@@H](CO)C(=O)O)[C@@H](C)O | – | – | – | – | inactive | – | – | > 10000 nM

Continued, values first:

Row | pEC50 [1] | EC50 [2] | EC50 [3] | Ki [4] | Activity [5] | Ki [6] | pKi [4] | EC50 [7] | Compound
5 | inactive | 4.47 nM | 191 nM | 407 nM | inactive | 151 nM | – | – | CC[C@H](C)[C@@H]1NC(=O)[C@H](Cc2ccccc2)NC(=O)[C@@](C)(NC(=O)[C@H](CCCNC(=N)N)NC(=O)CNC(=O)[C@@H](N)CO)CCC/C=C/CCC[C@@](C)(C(=O)N[C@H](C(=O)N[C@H](C(=O)N[C@@H](Cc2ccccc2)C(=O)N[C@H](C(=O)N[C@@H](CO)C(=O)NCC(=O)NCC(=O)N[C@@H](CO)C(=O)N[C@@H](CCCNC(=N)N)C(=O)N[C@@H](Cc2c[nH]c3ccccc23)C(=O)O)[C@@H](C)O)[C@@H](C)CC)C(C)C)NC(=O)[C@H](CCCNC(=N)N)NC1=O (H-SGR[S5]FIR[S5]VIFTSGGSRW-OH; staple (E) 4-8)
6 | – | 11.7 nM | – | – | inactive | 229 nM | – | – | CC[C@H](C)[C@@H]1NC(=O)[C@H](Cc2ccccc2)NC(=O)[C@@](C)(NC(=O)[C@H](CCCNC(=N)N)NC(=O)CNC(=O)[C@H](CO)NC(=O)[C@H](CC(C)C)NC(=O)[C@H](CCCNC(=N)N)NC(=O)[C@@H](NC(=O)CNC(C)=O)C(C)C)CCC/C=C/CCC[C@@](C)(C(=O)N[C@H](C(=O)N[C@H](C(=O)N[C@@H](Cc2ccccc2)C(=O)N[C@H](C(=O)N[C@@H](CO)C(=O)NCC(=O)NCC(=O)N[C@@H](CO)C(=O)N[C@@H](CCCNC(=N)N)C(=O)N[C@@H](Cc2c[nH]c3ccccc23)C(=O)O)[C@@H](C)O)[C@@H](C)CC)C(C)C)NC(=O)[C@H](CCCNC(=N)N)NC1=O (Ac-GVRLSGR[S5]FIR[S5]VIFTSGGSRW-OH; staple (E) 8-12)
7 | – | > 1000 nM | 537 nM | > 10000 nM | inactive | – | – | – | CC[C@H](C)[C@@H]1NC(=O)[C@H](Cc2ccccc2)NC(=O)[C@@H](NC(=O)[C@H](CCCNC(=N)N)NC(=O)CNC(=O)[C@H](CO)NC(C)=O)CCC(=O)NCCCC[C@@H](C(=O)N[C@H](C(=O)N[C@H](C(=O)N[C@@H](Cc2ccccc2)C(=O)N[C@H](C(=O)N[C@@H](CO)C(=O)NCC(=O)NCC(=O)N[C@@H](CO)C(=O)N[C@@H](CCCNC(=N)N)C(=O)N[C@@H](Cc2c[nH]c3ccccc23)C(=O)O)[C@@H](C)O)[C@@H](C)CC)C(C)C)NC(=O)[C@H](CCCNC(=N)N)NC1=O (Ac-SGREFIRKVIFTSGGSRW-OH; lactam 4-8)
8 | inactive | 3.55 nM | 123 nM | – | inactive | – | – | – | CC[C@H](C)[C@@H]1NC(=O)[C@H](Cc2ccccc2)NC(=O)[C@@](C)(NC(=O)[C@H](CCCNC(=N)N)NC(=O)CNC(=O)[C@H](CO)NC(=O)[C@H](CC(C)C)NC(=O)[C@@H](N)CCCNC(=N)N)CCC/C=C/CCC[C@@](C)(C(=O)N[C@H](C(=O)N[C@H](C(=O)N[C@@H](Cc2ccccc2)C(=O)N[C@H](C(=O)N[C@@H](CO)C(=O)NCC(=O)NCC(=O)N[C@@H](CO)C(=O)N[C@@H](CCCNC(=N)N)C(=O)N[C@@H](Cc2c[nH]c3ccccc23)C(=O)O)[C@@H](C)O)[C@@H](C)CC)C(C)C)NC(=O)[C@H](CCCNC(=N)N)NC1=O (H-RLSGR[S5]FIR[S5]VIFTSGGSRW-OH; staple (E) 6-10)
9 | inactive | 4.47 nM | 316 nM | 275 nM | inactive | 93.3 nM | – | – | CC[C@H](C)[C@@H]1NC(=O)[C@H](Cc2ccccc2)NC(=O)[C@@](C)(NC(=O)[C@H](CCCNC(=N)N)NC(=O)CNC(=O)[C@H](CO)NC(=O)[C@H](CC(C)C)NC(=O)[C@H](CCCNC(=N)N)NC(=O)[C@@H](NC(=O)CN)C(C)C)CCC/C=C/CCC[C@@](C)(C(=O)N[C@H](C(=O)N[C@H](C(=O)N[C@@H](Cc2ccccc2)C(=O)N[C@H](C(=O)N[C@@H](CO)C(=O)NCC(=O)NCC(=O)N[C@@H](CO)C(=O)N[C@@H](CCCNC(=N)N)C(=O)N[C@@H](Cc2c[nH]c3ccccc23)C(=O)O)[C@@H](C)O)[C@@H](C)CC)C(C)C)NC(=O)[C@H](CCCNC(=N)N)NC1=O (H-GVRLSGR[S5]FIR[S5]VIFTSGGSRW-OH; staple (E) 8-12)
